Source: ChEMBL document CHEMBL1152502, “Synthesis and antiproliferative activity of 2,4-disubstituted 6-aryl-7H-pyrrolo[3,2-d]pyrimidin-7-one 5-oxides” (2009)
Active and inactive are the calls of the source. The rule behind the calls is not given here.

Key:
HBL-100 [1] = assay: Antiproliferative activity against human HBL100 cells after 48 hrs by SRB assay; format: functional; conditions: HBL-100, 48 h
Procedure, shortened: (§1)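 RPMI 1640 with 5% heat-inactivated FCS and 2 mM L-glutamine at 37 °C, 5% CO2. Seeded at 15,000 (WiDr, T-47D, HeLa) or 10,000 (A2780, SW1573, HBL-100) cells/well. Drug added day 1 in triplicate dilutions; vehicle DMSO 0.25% v/v final. 48 h, then TCA fixation and SRB staining read at OD 492 nm, background-corrected. GI50 from NCI percentage-growth formulas using T0 and T; mean of two to six experiments with SD.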

WiDr [2] = assay: Antiproliferative activity against human WiDr cells after 48 hrs by SRB assay; format: functional; procedure, shortened: as §1
SW1573 [3] = assay: Antiproliferative activity against human SW1573 cells after 48 hrs by SRB assay; format: functional; conditions: SW1573, 48 h; procedure, shortened: as §1
A2780 = assay: Antiproliferative activity against human A2780 cells after 48 hrs by SRB assay; format: functional; conditions: A2780, 48 h; procedure, shortened: as §1
HeLa [4] = assay: Antiproliferative activity against human HeLa cells after 48 hrs by SRB assay; format: functional; procedure, shortened: as §1
T47D [5] = assay: Antiproliferative activity against human T47D cells after 48 hrs by SRB assay; format: functional; procedure, shortened: as §1
T47D [6] = assay: Cell cycle arrest in human T47D cells by decrease in accumulation at G1 phase at 2 uM after 24 hrs by flow cytometry; format: functional, cell-based
Procedure, shortened: (§2)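 Cells seeded at 2.5–5 × 10^5 per well in six-well plates. After 24 h, compound added at three concentrations for a further 24 h; controls without drug. Cells trypsinized, fixed in ice-cold 70% ethanol overnight at −20 °C, treated with RNase (37 °C, 30 min, dark) and stained with propidium iodide. DNA content measured by flow cytometry, 25,000 cells/sample.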

WiDr [7] = assay: Cell cycle arrest in human WiDr cells by accumulation at subG1 phase after 24 hrs by flow cytometry; format: functional, cell-based; procedure, shortened: as §2
HBL-100 [8] = assay: Cell cycle arrest in human HBL100 cells by decrease in accumulation at G1 phase at 2 uM after 24 hrs by flow cytometry; format: functional, cell-based; procedure, shortened: as §2
SW1573 [9] = assay: Cell cycle arrest in human SW1573 cells by decrease in accumulation at S phase at 2 uM after 24 hrs by flow cytometry; format: functional, cell-based; procedure, shortened: as §2
HBL-100 [10] = assay: Cell cycle arrest in human HBL100 cells by increase in accumulation at G2/M phase at 2 uM after 24 hrs by flow cytometry; format: functional, cell-based; procedure, shortened: as §2
SW1573 [11] = assay: Cell cycle arrest in human SW1573 cells by increase in accumulation at G2/M phase at 2 uM after 24 hrs by flow cytometry; format: functional, cell-based; procedure, shortened: as §2
SW1573 [12] = assay: Cell cycle arrest in human SW1573 cells by decrease in accumulation at G1 phase at 2 uM after 24 hrs by flow cytometry; format: functional, cell-based; procedure, shortened: as §2
T47D [13] = assay: Cell cycle arrest in human T47D cells by decrease in accumulation at S phase at 2 uM after 24 hrs by flow cytometry; format: functional, cell-based; procedure, shortened: as §2
T47D [14] = assay: Cell cycle arrest in human T47D cells by increase in accumulation at G2/M phase at 2 uM after 24 hrs by flow cytometry; format: functional, cell-based; procedure, shortened: as §2
HeLa [15] = assay: Cell cycle arrest in human HeLa cells by accumulation at subG1 phase after 24 hrs by flow cytometry; format: functional, cell-based; procedure, shortened: as §2
T47D [16] = assay: Cell cycle arrest in human T47D cells by accumulation at subG1 phase after 24 hrs by flow cytometry; format: functional, cell-based; procedure, shortened: as §2
HBL-100 [17] = assay: Cell cycle arrest in human HBL100 cells by accumulation at subG1 phase after 24 hrs by flow cytometry; format: functional, cell-based; procedure, shortened: as §2
HBL-100 [18] = assay: Cell cycle arrest in human HBL100 cells by decrease in accumulation at S phase at 2 uM after 24 hrs by flow cytometry; format: functional, cell-based; procedure, shortened: as §2
SW1573 [19] = assay: Cell cycle arrest in human SW1573 cells by accumulation at subG1 phase after 24 hrs by flow cytometry; format: functional, cell-based; procedure, shortened: as §2

| SMILES | GI50 (HBL-100 [1]) [µM] | GI50 (WiDr [2]) [µM] | GI50 (SW1573 [3]) [µM] | GI50 (A2780) [µM] | GI50 (HeLa [4]) [µM] | GI50 (T47D [5]) [µM] | further results |
| --- | --- | --- | --- | --- | --- | --- | --- |
| CCc1ccc(C2=[N+]([O-])c3c(N)nc(SC)nc3C2=O)cc1 | 37 | 53 | 37 | 54 | 80 | 43 |  |
| Nc1nc(NCCN2CCCC2)nc2c1[N+]([O-])=C(c1ccccc1)C2=O | 1.8 | 14 | 6.2 | 2.6 | 16 | 13 |  |
| CCc1ccc(C2=[N+]([O-])c3c(N)ncnc3C2=O)cc1 | 54 | 70 | 40 | 39 | 75 | 82 |  |
| C[S+]([O-])c1nc(N)c2c(n1)C(=O)C(c1ccccc1)=[N+]2[O-] (centres undefined) | 32 | > 100 | > 100 | 79 | > 100 | > 100 |  |
| Nc1nc(N2CCCCCC2)nc2c1[N+]([O-])=C(c1ccccc1)C2=O | 1.4 | 1.8 | 1.3 | 1.8 | 2 | 0.35 | Activity (T47D [6]): Active; Activity (WiDr [7]): Dose-dependent effect; Activity (HBL-100 [8]): Active; Activity (SW1573 [9]): Active; Activity (HBL-100 [10]): Active; Activity (SW1573 [11]): Active; Activity (SW1573 [12]): Active; Activity (T47D [13]): Active; Activity (T47D [14]): Active; Activity (HeLa [15]): Dose-dependent effect; Activity (T47D [16]): Dose-dependent effect; Activity (HBL-100 [17]): Dose-dependent effect; Activity (HBL-100 [18]): Active; Activity (SW1573 [19]): Dose-dependent effect |
| Nc1nc(N2CCCCC2)nc2c1[N+]([O-])=C(c1ccccc1)C2=O | 1.7 | 3.7 | 3.3 | 2.9 | 3.5 | 2.7 |  |
| Cc1ccc(C2=[N+]([O-])c3c(N)ncnc3C2=O)cc1 | > 100 | > 100 | > 100 | > 100 | > 100 | > 100 |  |
| Nc1nc(NCCc2ccccc2)nc2c1[N+]([O-])=C(c1ccccc1)C2=O | 17 | 71 | 22 | 37 | > 100 | 41 |  |
| CSc1nc2c(c(N3CCCC3)n1)[N+]([O-])=C(c1ccccc1)C2=O | > 100 | > 100 | > 100 | > 100 | > 100 | > 100 |  |
| C=CCNc1nc(N)c2c(n1)C(=O)C(c1ccccc1)=[N+]2[O-] | 2.7 | 4.7 | 6.8 | 1.9 | 7.6 | 2.8 |  |
| Nc1nc(NCCN2CCOCC2)nc2c1[N+]([O-])=C(c1ccccc1)C2=O | 3.4 | 16 | 14 | 2.9 | 15 | 17 |  |
| Nc1nc(NCc2ccccc2)nc2c1[N+]([O-])=C(c1ccccc1)C2=O | 5.1 | 24 | 30 | 3.7 | 29 | 4 |  |
| CN1CCN(c2nc(N)c3c(n2)C(=O)C(c2ccccc2)=[N+]3[O-])CC1 | 18 | 46 | 23 | 24 | > 100 | > 100 |  |
| COC(=O)CNc1nc(N)c2c(n1)C(=O)C(c1ccccc1)=[N+]2[O-] | 2.8 | 18 | 12 | 1.9 | 19 | 14 |  |
| Nc1ncnc2c1[N+]([O-])=C(c1ccccc1)C2=O | 72 | > 100 | 85 | 30 | > 100 | > 100 |  |
| CSc1nc(NCc2ccccc2)c2c(n1)C(=O)C(c1ccccc1)=[N+]2[O-] | 27 | 79 | 26 | 59 | 36 | 81 |  |
| CSc1nc(N)c2c(n1)C(=O)C(c1ccc(C)cc1)=[N+]2[O-] | 28 | > 100 | 31 | 93 | > 100 | > 100 |  |
| Nc1nc(N2CCOCC2)nc2c1[N+]([O-])=C(c1ccccc1)C2=O | 22 | 20 | 27 | 37 | 38 | 7.5 |  |
| CSc1nc(NCCN2CCOCC2)c2c(n1)C(=O)C(c1ccccc1)=[N+]2[O-] | 24 | > 100 | > 100 | > 100 | > 100 | > 100 |  |
| CN(C)CCCNc1nc(N)c2c(n1)C(=O)C(c1ccccc1)=[N+]2[O-] | 2 | 19 | 2.1 | 2.3 | 20 | 16 |  |
